From ChEMBL document CHEMBL3286287, “Identification of a new selective dopamine D4 receptor ligand” (Bioorg Med Chem, 2014)

Legend:
[1] = target: D(1A) dopamine receptor (Homo sapiens, UniProt P21728); test: Displacement of [3H]SCH23390 from human dopamine D1 receptor by PDSP assay; design: concentration or dose not given beside the values; conditions: for inhibition: concentration not given here
[2] = target: D(1B) dopamine receptor (Homo sapiens, UniProt P21918); test: Displacement of [3H]SCH23390 from human dopamine D5 receptor by PDSP assay; design: concentration or dose not given beside the values; conditions: for inhibition: concentration not given here
Sequence of D(1B) dopamine receptor (P21918 whole entry): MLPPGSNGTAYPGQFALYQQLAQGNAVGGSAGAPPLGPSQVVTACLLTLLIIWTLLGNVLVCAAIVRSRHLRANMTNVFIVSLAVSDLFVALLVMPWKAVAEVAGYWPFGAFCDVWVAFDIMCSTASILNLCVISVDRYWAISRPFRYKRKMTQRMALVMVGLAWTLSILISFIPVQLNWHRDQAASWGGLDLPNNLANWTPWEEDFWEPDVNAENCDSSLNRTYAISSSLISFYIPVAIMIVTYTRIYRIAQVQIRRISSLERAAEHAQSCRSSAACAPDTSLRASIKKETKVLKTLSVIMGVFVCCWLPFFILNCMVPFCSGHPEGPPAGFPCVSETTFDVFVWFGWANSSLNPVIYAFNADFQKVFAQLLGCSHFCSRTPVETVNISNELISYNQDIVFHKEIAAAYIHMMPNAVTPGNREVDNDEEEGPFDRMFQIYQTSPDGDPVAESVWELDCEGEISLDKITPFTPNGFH

[3] = target: T1, D(4) dopamine receptor (Rattus norvegicus, UniProt P30729); test: Displacement of [3H]N-methylspiperone from rat dopamine D4 receptor by PDSP assay
T1 sequence (P30729 whole entry): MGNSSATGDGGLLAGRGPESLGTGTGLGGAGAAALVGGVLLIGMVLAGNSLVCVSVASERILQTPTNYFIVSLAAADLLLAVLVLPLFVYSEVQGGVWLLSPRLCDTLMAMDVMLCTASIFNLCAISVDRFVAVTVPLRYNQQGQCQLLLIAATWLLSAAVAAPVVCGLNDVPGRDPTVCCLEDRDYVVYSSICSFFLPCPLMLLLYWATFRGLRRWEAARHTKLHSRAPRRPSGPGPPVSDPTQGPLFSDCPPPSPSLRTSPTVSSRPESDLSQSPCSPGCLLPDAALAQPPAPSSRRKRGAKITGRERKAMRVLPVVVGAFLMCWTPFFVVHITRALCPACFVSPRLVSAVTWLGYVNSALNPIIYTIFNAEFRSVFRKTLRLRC

[4] = Selectivity ratio of Ki for human dopamine D3 receptor to Ki for rat dopamine D4 receptor
[5] = Selectivity ratio of Ki for human dopamine D2 receptor to Ki for rat dopamine D4 receptor
[6] = target: D(3) dopamine receptor (Homo sapiens, UniProt P35462); test: Displacement of [3H]N-methylspiperone from human dopamine D3 receptor by PDSP assay
Sequence of D(3) dopamine receptor (P35462 whole entry): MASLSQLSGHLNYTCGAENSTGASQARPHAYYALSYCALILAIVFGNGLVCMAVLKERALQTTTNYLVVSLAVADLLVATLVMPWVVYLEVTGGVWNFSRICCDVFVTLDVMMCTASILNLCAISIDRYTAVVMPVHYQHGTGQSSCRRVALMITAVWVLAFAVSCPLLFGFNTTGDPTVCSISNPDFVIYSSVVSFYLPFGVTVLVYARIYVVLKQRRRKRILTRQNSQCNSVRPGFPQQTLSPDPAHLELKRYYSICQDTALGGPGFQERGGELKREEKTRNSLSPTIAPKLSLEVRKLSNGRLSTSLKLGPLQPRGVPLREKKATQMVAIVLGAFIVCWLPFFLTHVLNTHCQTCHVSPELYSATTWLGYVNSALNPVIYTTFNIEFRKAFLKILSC

[7] = target: D(2) dopamine receptor (Homo sapiens, UniProt P14416); test: Displacement of [3H]N-methylspiperone from human dopamine D2 receptor by PDSP assay
Sequence of D(2) dopamine receptor (P14416 whole entry): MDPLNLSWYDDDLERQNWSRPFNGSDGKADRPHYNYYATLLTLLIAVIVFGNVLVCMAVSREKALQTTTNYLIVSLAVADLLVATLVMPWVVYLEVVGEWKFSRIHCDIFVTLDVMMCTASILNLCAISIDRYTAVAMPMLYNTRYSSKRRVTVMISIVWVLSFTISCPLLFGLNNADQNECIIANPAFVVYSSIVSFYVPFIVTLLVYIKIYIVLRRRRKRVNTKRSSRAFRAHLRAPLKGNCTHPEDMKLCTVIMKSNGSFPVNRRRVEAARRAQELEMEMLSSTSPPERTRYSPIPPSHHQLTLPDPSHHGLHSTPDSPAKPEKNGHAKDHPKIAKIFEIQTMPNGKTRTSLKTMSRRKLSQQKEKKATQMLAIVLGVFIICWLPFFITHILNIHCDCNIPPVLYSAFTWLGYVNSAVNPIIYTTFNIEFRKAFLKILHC

[8] = target: 5-hydroxytryptamine receptor 2A (Rattus norvegicus, UniProt P14842); test: Displacement of [3H]ketanserin from rat 5-HT2A receptor by PDSP assay
Sequence of 5-hydroxytryptamine receptor 2A (P14842 whole entry): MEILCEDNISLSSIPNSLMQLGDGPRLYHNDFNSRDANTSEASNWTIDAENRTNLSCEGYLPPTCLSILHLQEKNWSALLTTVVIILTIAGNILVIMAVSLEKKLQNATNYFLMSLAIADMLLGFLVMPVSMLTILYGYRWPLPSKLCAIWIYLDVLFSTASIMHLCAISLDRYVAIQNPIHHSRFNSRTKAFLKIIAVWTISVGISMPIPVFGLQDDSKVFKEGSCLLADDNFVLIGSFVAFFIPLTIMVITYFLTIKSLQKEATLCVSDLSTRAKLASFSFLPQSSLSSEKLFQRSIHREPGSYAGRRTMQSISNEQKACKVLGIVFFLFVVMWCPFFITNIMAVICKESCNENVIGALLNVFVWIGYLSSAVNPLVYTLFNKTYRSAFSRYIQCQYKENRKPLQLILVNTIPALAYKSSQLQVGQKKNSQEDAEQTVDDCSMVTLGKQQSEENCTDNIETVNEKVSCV
How it was run: (§1)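 Ki values were determined by the NIMH Psychoactive Drug Screening Program using radioligand displacement. Compounds first went through a primary assay.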

[9] = target: 5-hydroxytryptamine receptor 7 (Homo sapiens, UniProt P34969); test: Displacement of [3H]LSD from human 5-HT7 receptor by PDSP assay
Sequence of 5-hydroxytryptamine receptor 7 (P34969 whole entry): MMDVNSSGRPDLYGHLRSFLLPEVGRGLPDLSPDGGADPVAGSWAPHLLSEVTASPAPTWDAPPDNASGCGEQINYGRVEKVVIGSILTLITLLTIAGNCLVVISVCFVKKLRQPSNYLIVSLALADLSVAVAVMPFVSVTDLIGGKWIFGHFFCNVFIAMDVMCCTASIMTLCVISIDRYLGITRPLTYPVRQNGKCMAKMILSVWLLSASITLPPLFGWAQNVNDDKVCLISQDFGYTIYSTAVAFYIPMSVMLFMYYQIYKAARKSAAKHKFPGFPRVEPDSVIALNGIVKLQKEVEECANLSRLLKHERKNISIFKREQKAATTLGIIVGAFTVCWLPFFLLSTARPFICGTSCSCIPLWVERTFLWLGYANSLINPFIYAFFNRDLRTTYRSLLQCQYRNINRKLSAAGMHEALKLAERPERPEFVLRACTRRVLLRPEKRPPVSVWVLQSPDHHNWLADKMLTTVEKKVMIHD

[10] = Binding affinity to sigma-2 receptor (unknown origin) by PDSP assay; design: species or system Homo sapiens
[11] = target: Sigma non-opioid intracellular receptor 1 (Homo sapiens, UniProt Q99720); test: Binding affinity to sigma-1 receptor (unknown origin) by PDSP assay
Sequence of Sigma non-opioid intracellular receptor 1 (Q99720 whole entry): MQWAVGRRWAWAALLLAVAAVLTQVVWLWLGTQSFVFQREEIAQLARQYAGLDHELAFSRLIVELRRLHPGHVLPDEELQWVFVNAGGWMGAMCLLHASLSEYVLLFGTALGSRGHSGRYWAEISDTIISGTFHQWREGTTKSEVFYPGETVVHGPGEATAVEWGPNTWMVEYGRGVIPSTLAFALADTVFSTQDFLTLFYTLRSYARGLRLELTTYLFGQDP

[12] = target: T2, 5-hydroxytryptamine receptor 2C (Rattus norvegicus, UniProt P08909); test: Displacement of [3H]mesulergine from rat 5-HT2C receptor by PDSP assay; how it was run: as §1
T2 sequence (P08909 whole entry): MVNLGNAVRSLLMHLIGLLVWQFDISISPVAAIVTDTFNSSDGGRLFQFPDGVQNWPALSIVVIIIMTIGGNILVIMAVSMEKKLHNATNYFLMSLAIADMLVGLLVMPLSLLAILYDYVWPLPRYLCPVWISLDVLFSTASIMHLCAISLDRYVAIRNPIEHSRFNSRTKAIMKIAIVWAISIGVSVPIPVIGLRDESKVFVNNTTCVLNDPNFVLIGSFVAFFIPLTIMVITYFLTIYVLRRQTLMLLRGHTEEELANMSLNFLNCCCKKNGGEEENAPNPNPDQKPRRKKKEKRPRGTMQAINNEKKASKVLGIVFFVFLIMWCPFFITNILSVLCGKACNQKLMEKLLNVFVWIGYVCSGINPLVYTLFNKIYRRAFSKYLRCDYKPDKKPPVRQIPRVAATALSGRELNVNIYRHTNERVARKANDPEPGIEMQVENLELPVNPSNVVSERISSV

Sequence of D(1A) dopamine receptor (P21728 whole entry): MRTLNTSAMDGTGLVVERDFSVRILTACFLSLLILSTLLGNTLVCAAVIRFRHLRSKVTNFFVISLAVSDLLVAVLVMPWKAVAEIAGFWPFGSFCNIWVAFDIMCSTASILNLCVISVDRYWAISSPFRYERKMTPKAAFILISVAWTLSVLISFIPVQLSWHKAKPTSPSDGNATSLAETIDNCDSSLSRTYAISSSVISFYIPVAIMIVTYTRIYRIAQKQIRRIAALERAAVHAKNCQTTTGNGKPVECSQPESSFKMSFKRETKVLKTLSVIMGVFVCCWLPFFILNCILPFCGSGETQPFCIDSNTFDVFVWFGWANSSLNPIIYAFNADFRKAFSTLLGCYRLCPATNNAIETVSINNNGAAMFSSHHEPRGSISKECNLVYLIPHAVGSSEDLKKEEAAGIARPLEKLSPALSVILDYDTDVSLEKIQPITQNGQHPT

| Ki ([3]; read-out: Ki) [nM] | Ratio Ki [4] | Ratio Ki [5] | Ki ([6]; read-out: Ki) [nM] | Ki [7] [nM] | Ki [2] [nM] | Ki ([1]; read-out: Ki) [nM] | SMILES | inhibition [2] [%] | further results |
| --- | --- | --- | --- | --- | --- | --- | --- | --- | --- |
| – | – | – | – | – | – | – | Clc1ccc(N2CCN(CCc3cc4ccccc4o3)CC2)cc1 | < 50 | inhibition [1]: < 50% |
| 2400 | 0.3 | > 4.2 | – | – | – | – | Clc1ccc(N2C[C@H]3C[C@@H]2CN3CCCc2cc3ccccc3o2)cc1 | < 50 | inhibition [1]: < 50% |
| 13 | 103 | 48.8 | 1340 | 635 | – | – | [O-][S+](CCCN1CCN(c2ccc(Cl)cc2)CC1)c1ccc(F)cc1 (centres undefined) | < 50 | inhibition [1]: < 50% |
| – | 185 | 151 | – | – | – | 259 | Fc1ccc(OCCCN2CCN(c3ncccn3)CC2)cc1 | < 50 | – |
| – | – | – | – | – | 2680 | 135 | Fc1ccc(OCCCN2CCN(c3ccc(Cl)cc3)CC2)cc1 | – | – |
| – | 48.5 | 24.3 | – | – | 2810 | 52 | Fc1ccc(SCCCN2CCN(c3ccc(Cl)cc3)CC2)cc1 | – | – |
| – | 6.9 | 74.9 | 214 | – | > 10000 | 1270 | Clc1ccc(N2CCN(CCCc3nc4ccccc4s3)CC2)cc1 | – | – |
| 36 | 126 | – | 4530 | > 10000 | – | 1700 | O=C1c2ccccc2CC1CCN1CCN(c2ccc(Cl)cc2)CC1 (centres undefined) | < 50 | Ki ([1]; read-out: pKi (converted)): 389 nM |
| – | 28.1 | 32.1 | – | – | 3220 | 265 | Fc1ccc(SCCCN2CCN(c3ccccn3)CC2)cc1 | – | – |
| 20 | 8.5 | 55.3 | 170 | 1110 | 2160 | 222 | Cc1ccc(N2CCN(CCCSc3ccc(F)cc3)CC2)nc1 | – | – |
| – | – | – | – | – | 3260 | 521 | Cc1ccc(N2CCN(CCCCc3ccc(F)cc3)CC2)nc1 | – | – |
| 0.84 | – | – | – | – | – | – | c1cnc(N2CCN(CCCCc3nc4ccccc4s3)CC2)nc1 | – | – |
| – | 73.3 | 4.3 | – | – | 867 | 126 | Fc1ccc(OCCCN2CCC(c3ccc(Cl)cc3)CC2)cc1 | – | – |
| 145 | 1.5 | 27.3 | 180 | 3960 | > 10000 | 1170 | Clc1ccc(N2CCN(CCCc3nc4ccccc4o3)CC2)cc1 | – | – |
| 12 | 29.6 | 91 | 355 | 1090 | > 10000 | 2340 | FC(F)(F)c1ccc(OCCCN2CCN(c3ccccn3)CC2)cc1 | – | – |
| 17.5 | – | – | – | – | – | – | O=C(CCCN1CCN(c2ccc(Cl)cc2)CC1)c1ccc(F)cc1 | – | – |
| – | 3.2 | 20.1 | – | – | 1370 | 495 | Fc1ccc(SCCCN2CCN(c3ncccn3)CC2)cc1 | – | – |
| – | 170 | 951 | 187 | 1050 | 2580 | 260 | Cc1ccc(N2CCN(CCCOc3ccc(F)cc3)CC2)nc1 | – | – |
| 6.1 | 406 | 253 | 2480 | 1540 | – | 641 | O=C1c2ccc(F)cc2CC1CCN1CCN(c2ccc(Cl)cc2)CC1 (centres undefined) | < 50 | – |
| 240 | 0.5 | 13 | 119 | 3110 | > 10000 | 7940 | Clc1ccc(N2CCN(CCCCCc3nc4ccccc4o3)CC2)cc1 | – | – |
| – | 7.8 | 54.8 | 31 | – | – | 1900 | Clc1ccc(N2CCN(CCCCc3nc4ccccc4s3)CC2)cc1 | – | – |

| SMILES | Ki ([3]; read-out: Ki) [nM] | Ratio Ki [4] | Ratio Ki [5] | Ki ([6]; read-out: Ki) [nM] | Ki [7] [nM] | Ki [2] [nM] | Ki ([1]; read-out: Ki) [nM] | inhibition [2] [%] | further results |
| --- | --- | --- | --- | --- | --- | --- | --- | --- | --- |
| Fc1ccc(CCCCN2CCN(c3ccccn3)CC2)cc1 | – | – | – | – | – | 1450 | – | – | – |
| Fc1ccc2c(c1)CC(CCN1CCN(c3ccc(Cl)cc3)CC1)C2 (centres undefined) | 13 | – | – | 2770 | 1420 | – | 837 | < 50 | – |
| c1cnc(N2CCN(CCCc3nc4ccccc4s3)CC2)nc1 | 3.9 | – | – | – | – | – | – | – | Ki [8]: 283 nM; Ki [9]: 342 nM; Ki [10]: 162 nM; pKi [10]: 6.79; Ki [11]: 350 nM; Ki [12]: 280 nM |
| Fc1ccc(CCCCN2CCN(c3ccc(Cl)cc3)CC2)cc1 | – | 33.5 | 36.4 | – | – | 1760 | 589 | – | – |
| Clc1ccc(N2CCN(CCc3nc4ccccc4o3)CC2)cc1 | 1410 | 0.6 | – | 850 | – | – | – | < 50 | inhibition [1]: < 50% |
| Clc1ccc(N2CCN(CCCOc3ccccc3)CC2)cc1 | – | 130 | 79.8 | – | – | – | – | – | Ki ([6]; read-out: pKi (converted)): 794 nM; Ki ([3]; read-out: pKi (converted)): 5.5 nM |
| Clc1ccc(N2CCN(CCCCc3nc4ccccc4o3)CC2)cc1 | 30.6 | 1.1 | – | 33 | – | – | – | < 50 | inhibition [1]: < 50% |
| Clc1ccc(N2CCCN(CCCc3cc4ccccc4o3)CC2)cc1 | 185 | 7.9 | 13.5 | 1460 | 2510 | 1520 | 274 | – | – |
| Clc1ccc(N2CCN(CCCc3cc4ccccc4o3)CC2)cc1 | 78.9 | 29 | 25.1 | 2290 | 1980 | – | 1410 | < 50 | – |
| Fc1ccc(CCCCN2CCN(c3ncccn3)CC2)cc1 | – | – | – | – | – | 3810 | 134 | – | – |
